ChEMBL document CHEMBL2384906, “Biological activity, design, synthesis and structure activity relationship of some novel derivatives of curcumin containing sulfonamides” (Eur J Med Chem, 2013)
≈ marks a conversion by molar mass, not a printed value. Calls of active or inactive are those of the source. The calls are words filed in the database; no cut-off is given here.

Legend:
Mus musculus = assay: Antiinflammatory activity in mouse assessed as inhibition of carrageenan-induced increase in paw volume at 200 mg/kg administered 1 hr prior to carrageenan challenge measured after 3 hrs relative to control; assay type: functional
Outline: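 Mice were fasted 2 h and placed in groups of five. Controls received saline i.p. Phenylbutazone was given at 100 mg/kg i.p., curcumin at 200 mg/kg i.p., and derivatives at 200 mg/kg. After 1 h, 0.1 mL of 1% carrageenan in saline was injected subplantar into the right hind paw. Paw volume was followed by plethysmometer for 3 h, and % inhibition was calculated as (Vc − Vt)/Vc × 100.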

HCT-116 = assay: Cytotoxicity against human HCT116 cells after 24 hrs by MTT assay; assay type: functional, cell-based
Outline: (§1)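 The MTT assay seeded 5 × 10⁴ cells per well and grew them 24 h in RPMI 1640 with compound at 2.5–200 µM. Medium without cells was the blank and adriamycin the positive control. MTT was added for 4 h at 37 °C, formazan was solubilised, and absorbance was read at 570 nm. IC50 is the concentration that cuts viability 50% against untreated cells.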

QG-56 = assay: Cytotoxicity against human QG56 cells after 24 hrs by MTT assay; assay type: functional, cell-based; outline: as §1
HeLa = assay: Cytotoxicity against human HeLa cells after 24 hrs by MTT assay; assay type: functional, cell-based; outline: as §1
HepG2 = assay: Cytotoxicity against human HepG2 cells after 24 hrs by MTT assay; assay type: functional, cell-based; outline: as §1
Trichoderma viride [1] = assay: Antifungal activity against Trichoderma viride MTCC 1107 after 48 hrs; assay type: functional; conditions: MTCC 1107, 48 h
Trichoderma viride [2] = assay: Antifungal activity against Trichoderma viride MTCC 1107 assessed as zone of inhibition at 20 uM after 48 hrs by disc diffusion method; assay type: functional; conditions: MTCC 1107, 48 h, read-out: IZ
Outline: (§2)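 Spores from 4-day potato dextrose agar cultures, suspended in sterile water at 1.5 × 10⁵ CFU/mL. 0.2 mL was spread on potato dextrose agar. 5 mm filter-paper discs soaked with test compound were laid on the lawn. Incubation was 48 h at 28 °C, then the inhibition zone was measured in mm. Fluconazole was the positive control and acetone the negative control.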

Trichoderma viride [3] = assay: Antifungal activity against Trichoderma viride MTCC 1107 assessed as zone of inhibition at 40 uM after 48 hrs by disc diffusion method; assay type: functional; conditions: MTCC 1107, 48 h, read-out: IZ; outline: as §2
Trichoderma viride [4] = assay: Antifungal activity against Trichoderma viride MTCC 1107 assessed as zone of inhibition at 80 uM after 48 hrs by disc diffusion method; assay type: functional; conditions: MTCC 1107, 48 h, read-out: IZ; outline: as §2
Curvularia lunata [5] = assay: Antifungal activity against Curvularia lunata MTCC 581 after 48 hrs; assay type: functional; conditions: MTCC 581, 48 h
Curvularia lunata [6] = assay: Antifungal activity against Curvularia lunata MTCC 581 assessed as zone of inhibition at 20 uM after 48 hrs by disc diffusion method; assay type: functional; conditions: MTCC 581, 48 h, read-out: IZ; outline: as §2
Curvularia lunata [7] = assay: Antifungal activity against Curvularia lunata MTCC 581 assessed as zone of inhibition at 40 uM after 48 hrs by disc diffusion method; assay type: functional; conditions: MTCC 581, 48 h, read-out: IZ; outline: as §2
Aspergillus flavus [8] = assay: Antifungal activity against Aspergillus flavus MTCC 1021 after 48 hrs; assay type: functional; conditions: MTCC 1021, 48 h
Curvularia lunata [9] = assay: Antifungal activity against Curvularia lunata MTCC 581 assessed as zone of inhibition at 80 uM after 48 hrs by disc diffusion method; assay type: functional; conditions: MTCC 581, 48 h, read-out: IZ; outline: as §2
Aspergillus flavus [10] = assay: Antifungal activity against Aspergillus flavus MTCC 1021 assessed as zone of inhibition at 20 uM after 48 hrs by disc diffusion method; assay type: functional; outline: as §2
Aspergillus flavus [11] = assay: Antifungal activity against Aspergillus flavus MTCC 1021 assessed as zone of inhibition at 40 uM after 48 hrs by disc diffusion method; assay type: functional; conditions: MTCC 1021, 48 h, read-out: IZ; outline: as §2
Aspergillus flavus [12] = assay: Antifungal activity against Aspergillus flavus MTCC 1021 assessed as zone of inhibition at 80 uM after 48 hrs by disc diffusion method; assay type: functional; conditions: MTCC 1021, 48 h, read-out: IZ; outline: as §2
Aspergillus niger [13] = assay: Antifungal activity against Aspergillus niger MTCC 1108 after 48 hrs; assay type: functional; conditions: MTCC 1108, 48 h
Aspergillus niger [14] = assay: Antifungal activity against Aspergillus niger MTCC 1108 assessed as zone of inhibition at 20 uM after 48 hrs by disc diffusion method; assay type: functional; conditions: MTCC 1108, 48 h, read-out: IZ; outline: as §2
Aspergillus niger [15] = assay: Antifungal activity against Aspergillus niger MTCC 1108 assessed as zone of inhibition at 40 uM after 48 hrs by disc diffusion method; assay type: functional; conditions: MTCC 1108, 48 h, read-out: IZ; outline: as §2
Aspergillus niger [16] = assay: Antifungal activity against Aspergillus niger MTCC 1108 assessed as zone of inhibition at 80 uM after 48 hrs by disc diffusion method; assay type: functional; conditions: MTCC 1108, 48 h, read-out: IZ; outline: as §2
Escherichia coli [17] = assay: Antimicrobial activity against Escherichia coli ATCC 35218 after 24 hrs by broth micro serial dilution method; assay type: functional; conditions: ATCC 35218, 24 h
Outline: (§3)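 This was broth microdilution in autoclaved Mueller-Hinton broth. 150 µL of compound per well was serially diluted […], and 50 µL of test organism was added. Plates were incubated 24 h at 37 °C and optical density was read.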

Escherichia coli [18] = assay: Antimicrobial activity against Escherichia coli ATCC 35218 assessed as diameter of inhibition zone at 20 uM after 24 hrs by Kirby -Baur disc diffusion method; assay type: functional; conditions: ATCC 35218, 24 h, read-out: DIZ
Outline: (§4)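 Kirby-Bauer disc diffusion was used. Acetone stocks (160 µM) were serially doubled down to 80, 40 and 20 µM. 4 µL of each went onto 5 mm sterile paper discs, which were dried 30 min at 50 °C. Inoculum was 1.5 × 10⁸ CFU/mL diluted to 3 × 10² CFU/mL, and 50 µL was spread on Mueller-Hinton agar. After 24 h at 37 °C the inhibition-zone diameter was measured. Ciprofloxacin served as positive control.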

Escherichia coli [19] = assay: Antimicrobial activity against Escherichia coli ATCC 35218 assessed as diameter of inhibition zone at 40 uM after 24 hrs by Kirby -Baur disc diffusion method; assay type: functional; conditions: ATCC 35218, 24 h, read-out: DIZ; outline: as §4
Escherichia coli [20] = assay: Antimicrobial activity against Escherichia coli ATCC 35218 assessed as diameter of inhibition zone at 80 uM after 24 hrs by Kirby -Baur disc diffusion method; assay type: functional; conditions: ATCC 35218, 24 h, read-out: DIZ; outline: as §4
Pseudomonas aeruginosa [21] = assay: Antimicrobial activity against Pseudomonas aeruginosa ATCC 15499 after 24 hrs by broth micro serial dilution method; assay type: functional; conditions: ATCC 15499, 24 h; outline: as §3
Pseudomonas aeruginosa [22] = assay: Antimicrobial activity against Pseudomonas aeruginosa ATCC 15499 assessed as diameter of inhibition zone at 20 uM after 24 hrs by Kirby -Baur disc diffusion method; assay type: functional; outline: as §4
Pseudomonas aeruginosa [23] = assay: Antimicrobial activity against Pseudomonas aeruginosa ATCC 15499 assessed as diameter of inhibition zone at 40 uM after 24 hrs by Kirby -Baur disc diffusion method; assay type: functional; conditions: ATCC 15499, 24 h, read-out: DIZ; outline: as §4
Pseudomonas aeruginosa [24] = assay: Antimicrobial activity against Pseudomonas aeruginosa ATCC 15499 assessed as diameter of inhibition zone at 80 uM after 24 hrs by Kirby -Baur disc diffusion method; assay type: functional; conditions: ATCC 15499, 24 h, read-out: DIZ; outline: as §4
Salmonella typhi [25] = assay: Antimicrobial activity against Salmonella typhi ATCC 23564 after 24 hrs by broth micro serial dilution method; assay type: functional, Salmonella enterica subsp. enterica serovar Typhi; conditions: Salmonella enterica, ATCC 23564, 24 h
Salmonella typhi [26] = assay: Antimicrobial activity against Salmonella typhi ATCC 23564 assessed as diameter of inhibition zone at 20 uM after 24 hrs by Kirby -Baur disc diffusion method; assay type: functional, Salmonella enterica subsp. enterica serovar Typhi; conditions: Salmonella enterica, ATCC 23564, 24 h; read-out: DIZ
Salmonella typhi [27] = assay: Antimicrobial activity against Salmonella typhi ATCC 23564 assessed as diameter of inhibition zone at 40 uM after 24 hrs by Kirby -Baur disc diffusion method; assay type: functional, Salmonella enterica subsp. enterica serovar Typhi; conditions: Salmonella enterica, ATCC 23564, 24 h; read-out: DIZ
Salmonella typhi [28] = assay: Antimicrobial activity against Salmonella typhi ATCC 23564 assessed as diameter of inhibition zone at 80 uM after 24 hrs by Kirby -Baur disc diffusion method; assay type: functional, Salmonella enterica subsp. enterica serovar Typhi; conditions: Salmonella enterica, ATCC 23564, 24 h; read-out: DIZ
Bacillus cereus [29] = assay: Antimicrobial activity against Bacillus cereus MTCC 7350 after 24 hrs by broth micro serial dilution method; assay type: functional; conditions: MTCC 7350, 24 h; outline: as §3
Bacillus cereus [30] = assay: Antimicrobial activity against Bacillus cereus MTCC 7350 assessed as diameter of inhibition zone at 20 uM after 24 hrs by Kirby -Baur disc diffusion method; assay type: functional; conditions: MTCC 7350, 24 h, read-out: DIZ; outline: as §4
Bacillus cereus [31] = assay: Antimicrobial activity against Bacillus cereus MTCC 7350 assessed as diameter of inhibition zone at 40 uM after 24 hrs by Kirby -Baur disc diffusion method; assay type: functional; conditions: MTCC 7350, 24 h, read-out: DIZ; outline: as §4
Bacillus cereus [32] = assay: Antimicrobial activity against Bacillus cereus MTCC 7350 assessed as diameter of inhibition zone at 80 uM after 24 hrs by Kirby -Baur disc diffusion method; assay type: functional; conditions: MTCC 7350, 24 h, read-out: DIZ; outline: as §4
Staphylococcus aureus [33] = assay: Antimicrobial activity against Staphylococcus aureus ATCC 11632 after 24 hrs by broth micro serial dilution method; assay type: functional; conditions: ATCC 11632, 24 h; outline: as §3
Staphylococcus aureus [34] = assay: Antimicrobial activity against Staphylococcus aureus ATCC 11632 assessed as diameter of inhibition zone at 20 uM after 24 hrs by Kirby -Baur disc diffusion method; assay type: functional; conditions: ATCC 11632, 24 h, read-out: DIZ; outline: as §4
Staphylococcus aureus [35] = assay: Antimicrobial activity against Staphylococcus aureus ATCC 11632 assessed as diameter of inhibition zone at 40 uM after 24 hrs by Kirby -Baur disc diffusion method; assay type: functional; conditions: ATCC 11632, 24 h, read-out: DIZ; outline: as §4
Staphylococcus aureus [36] = assay: Antimicrobial activity against Staphylococcus aureus ATCC 11632 assessed as diameter of inhibition zone at 80 uM after 24 hrs by Kirby -Baur disc diffusion method; assay type: functional; conditions: ATCC 11632, 24 h, read-out: DIZ; outline: as §4

`COc1ccc(NS(=O)(=O)c2ccc(/N=C(/C=C(O)/C=C/c3ccc(O)c(OC)c3)\C=C\c3ccc(O)c(OC)c3)cc2)nn1` was tested, and the inhibition in vivo at 200 mg/kg (Mus musculus) was 35.4%, the IC50 (HCT-116) was 25 µM and the IC50 (QG-56) was 25 µM. The IC50 (HeLa) was 50 µM, the IC50 (HepG2) was 25 µM and the MIC (Trichoderma viride [1]) was 20 µM (≈ 12.6 µg/mL). It also gave a zone of inhibition at 20 µM (Trichoderma viride [2]) of 12 mm, a zone of inhibition at 40 µM (Trichoderma viride [3]) of 16 mm and a zone of inhibition at 80 µM (Trichoderma viride [4]) of 19 mm. The MIC (Curvularia lunata [5]) was 20 µM (≈ 12.6 µg/mL), the zone of inhibition at 20 µM (Curvularia lunata [6]) was 12 mm and the zone of inhibition at 40 µM (Curvularia lunata [7]) was 15 mm. For the same compound, the MIC (Aspergillus flavus [8]) was > 80 µM, the zone of inhibition at 80 µM (Curvularia lunata [9]) was 18 mm and the “inhibition zone (IZ)” value (Aspergillus flavus [10]) was “inactive”. The zone of inhibition at 40 µM (Aspergillus flavus [11]) was 9 mm, the zone of inhibition at 80 µM (Aspergillus flavus [12]) was 10 mm and the MIC (Aspergillus niger [13]) was 40 µM (≈ 25.2 µg/mL). It also gave a zone of inhibition at 20 µM (Aspergillus niger [14]) of 10 mm, a zone of inhibition at 40 µM (Aspergillus niger [15]) of 14 mm and a zone of inhibition at 80 µM (Aspergillus niger [16]) of 14 mm. The MIC (Escherichia coli [17]) was 20 µM (≈ 12.6 µg/mL), the zone of inhibition at 20 µM (Escherichia coli [18]) was 16 mm and the zone of inhibition at 40 µM (Escherichia coli [19]) was 18 mm. The zone of inhibition at 80 µM (Escherichia coli [20]) was 21 mm, the MIC (Pseudomonas aeruginosa [21]) was 20 µM (≈ 12.6 µg/mL) and the “diameter of the inhibition zone (DIZ)” value (Pseudomonas aeruginosa [22]) was “inactive”. For the same compound, the zone of inhibition at 40 µM (Pseudomonas aeruginosa [23]) was 10 mm, the zone of inhibition at 80 µM (Pseudomonas aeruginosa [24]) was 14 mm and the MIC (Salmonella typhi [25]) was 20 µM (≈ 12.6 µg/mL). The zone of inhibition at 20 µM (Salmonella typhi [26]) was 13 mm, the zone of inhibition at 40 µM (Salmonella typhi [27]) was 16 mm and the zone of inhibition at 80 µM (Salmonella typhi [28]) was 19 mm. For the same compound, the MIC (Bacillus cereus [29]) was 20 µM (≈ 12.6 µg/mL), the zone of inhibition at 20 µM (Bacillus cereus [30]) was 9 mm and the zone of inhibition at 40 µM (Bacillus cereus [31]) was 11 mm. The zone of inhibition at 80 µM (Bacillus cereus [32]) was 14 mm, the MIC (Staphylococcus aureus [33]) was 20 µM (≈ 12.6 µg/mL) and the zone of inhibition at 20 µM (Staphylococcus aureus [34]) was 9 mm. It also gave a zone of inhibition at 40 µM (Staphylococcus aureus [35]) of 14 mm and a zone of inhibition at 80 µM (Staphylococcus aureus [36]) of 17 mm.
